5 compounds from ChEMBL document CHEMBL1147349, “Bisamides from Aglaia species: structure analysis and potential to reverse drug resistance with cultured cells” (1993) can be followed below.

Each structure is given as a SMILES string. Values after ≈ are worked out from the molar mass of the structure shown.

What all share (type): functional
For one test, the system named is HT-1080. Description: Cytotoxicity against human HT1080 cells. As to conditions: read-out: ED50 (the source's name). In outline:
(§1)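 Human cancer cell lines were cultured with the test compounds at concentrations up to 20 µg/ml. The read-out was cell survival, expressed as ED50.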

Test [1] can be described thus: Cytotoxicity against vinblastine-resistant human KBV1 cells. Particulars: KB-V1, read-out: ED50 (the source's name). The method in brief: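 KB-V1 cells are routinely maintained in vinblastine (1 µg/ml) to keep the drug-resistant phenotype. For this test they were cultured with the test compounds without vinblastine, at concentrations up to 20 µg/ml. The read-out was cell survival, expressed as ED50.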

The next test deals with A-431. Put plainly: Cytotoxicity against human A431 cells. As to conditions: read-out: ED50 (the source's name). The method in brief:
as §1

Test [2] can be described thus: Cytotoxicity against human LUC1 cells. As to conditions: read-out: ED50 (the source's name). The method in brief: as §1
The subject of the next test is LNCaP. Description: Cytotoxicity against human LNCAP cells. Particulars: read-out: ED50 (the source's name). The method in brief:
as §1

The test system of another test is ZR-75-1. Put plainly: Cytotoxicity against human ZR-75-1 cells. Particulars: read-out: ED50 (the source's name). In outline: as §1
A short description of test [3]: Cytotoxicity against human BCA1 cells. As to conditions: read-out: ED50 (the source's name). In outline:
as §1

The next test deals with SK-MEL-2. Put plainly: Cytotoxicity against human SK-MEL-2 cells. As to conditions: read-out: ED50 (the source's name). The method in brief: as §1
A short description of test [4]: Cytotoxicity against human Col1 cells. As to conditions: read-out: ED50 (the source's name). In outline:
as §1

The subject of a further test is KB. Put plainly: Cytotoxicity against human KB cells. As to conditions: read-out: ED50 (the source's name). In outline: as §1
A short description of test [5]: Cytotoxicity against vinblastine-resistant human KBV1 cells by dose-response study in presence of 1 ug/ml vinblastine. As to conditions: KB-V1, read-out: ED50 (the source's name). The method in brief:
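The resistant KB-V1 line, normally kept in vinblastine (1 µg/ml), was exposed to the test compounds up to 20 µg/ml. Vinblastine at 1 µg/ml was present in the culture medium during treatment. The read-out was cell survival, expressed as ED50.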

As to `CC[C@H](C)C(=O)N[C@@H]1CCCN1C(=O)/C=C/c1ccccc1`, the EC50 (in the test with HT-1080; in test [1]; with A-431; in test [2]; in the test on LNCaP; in the test on ZR-75-1) was over 20 µg/mL in each case. For the same compound, the EC50 in test [3] was over 20 µg/mL; with SK-MEL-2 it was over 20 µg/mL; in [4] it was over 20 µg/mL; in the test with KB, over 20 µg/mL; in test [5] it was 4.2 µg/mL.
As to `CC[C@H](C)C(=O)N[C@H]1CCCN1C(=O)/C=C/c1ccccc1` [ODORINE], the EC50 (in the test with HT-1080; in test [1]; with A-431; in test [2]; in the test with LNCaP; with ZR-75-1) was over 20 µg/mL each time. In addition, the EC50 is over 20 µg/mL in test [3]; over 20 µg/mL with SK-MEL-2; over 20 µg/mL in [4]; over 20 µg/mL in the test with KB; 6.4 µg/mL in [5].
Take `CC(C)C(=O)N[C@H]1CCCN1C(=O)/C=C/c1ccccc1` [PIRIFERINE]: the EC50 is over 20 µg/mL in the test with HT-1080; 10 µg/mL (≈ 34.9 µM) in [1]; over 20 µg/mL in the test on A-431; over 20 µg/mL in test [2]; over 20 µg/mL with LNCaP; over 20 µg/mL in the test with ZR-75-1. Besides, the EC50 was over 20 µg/mL in test [3]; over 20 µg/mL in the test with SK-MEL-2; over 20 µg/mL in test [4]; over 20 µg/mL in the test on KB; 8.5 µg/mL in test [5].
`O=C(/C=C/c1ccccc1)NCCCCNC(=O)c1ccccc1` [PYRAMIDATINE]: the EC50 (in the test with HT-1080; in test [1]; in the test with A-431; in test [2]; with LNCaP; in the test with ZR-75-1) was over 20 µg/mL in each case. The EC50 (in [3]; in the test with SK-MEL-2; in [4]; with KB; in test [5]) was over 20 µg/mL each time.
With `CC[C@]1(O)C[C@@H]2CN(CCc3c([nH]c4ccccc34)[C@@](C(=O)OC)(c3cc4c(cc3OC)N(C)[C@H]3[C@@](O)(C(=O)OC)[C@H](OC(C)=O)[C@]5(CC)C=CCN6CC[C@]43[C@@H]65)C2)C1` [VINBLASTINE], the EC50 was 2.6 µg/mL (≈ 3.21 µM) in test [1] and 0.002 µg/mL (≈ 0.00247 µM) with KB.
